Target: Adenosine receptor A2a (Homo sapiens, UniProt P29274)
Assay: Displacement of [3H]ZM241385 from human AA2AR expressed in HEK293T cells after 2 hrs by liquid scintillation counter
In short: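 Membranes of HEK293T cells stably expressing AA2AR (40 µg protein) incubated with 1.7 nM (final) [3H]ZM241385 in 50 mM Tris·HCl pH 7.4, 2 h at 25 °C with shaking. Nonspecific binding defined with 100 µM CGS21680. Filtered over GF/B, washed three times with ice-cold buffer. Compounds giving ≥50% inhibition at 10 µM went to concentration-response curves. pKi values, n=3 in duplicate.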

Sequence of Adenosine receptor A2a (P29274 whole entry): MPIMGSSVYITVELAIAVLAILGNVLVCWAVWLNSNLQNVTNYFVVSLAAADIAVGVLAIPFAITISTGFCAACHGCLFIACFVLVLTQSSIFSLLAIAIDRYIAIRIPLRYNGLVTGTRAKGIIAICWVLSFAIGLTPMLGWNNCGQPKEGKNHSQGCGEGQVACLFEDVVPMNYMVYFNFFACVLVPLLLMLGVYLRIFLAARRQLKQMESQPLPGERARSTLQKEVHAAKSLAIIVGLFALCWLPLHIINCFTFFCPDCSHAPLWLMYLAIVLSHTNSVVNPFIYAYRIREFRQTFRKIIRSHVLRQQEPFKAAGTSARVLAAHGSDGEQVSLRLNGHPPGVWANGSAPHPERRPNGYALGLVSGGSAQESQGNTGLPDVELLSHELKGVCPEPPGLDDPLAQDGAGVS

Structure (SMILES) | Ki [µM]
COc1cc(CN=Nc2ncnc3sc4c(c23)CCCC4)ccc1O | 5.01
N#CC(N=Nc1ccc(S(N)(=O)=O)cc1)c1nc2ccccc2[nH]1 (configuration not stated) | 5.01

— BindingDB's records for doi:10.1021/jm300280e (Radboud University Nijmegen Medical Centre, 2012)
